Variants at the floor of the assay were thinned out.
B1: tRNA (parent)
chain: CUCUCGGUAGCCAAGUUGGUUUAAGGCGCAAGACUUUAAUUUAUCACUACGAAAUCUUGAGAUCGGGCGUUCGACUCGCCCCCGGGAGAUUUUUUCCUCGAGCAA

Variants of: B1
Test: nonsense suppression (GFP-seq) (ratio to wild type); higher = more function; SUP4oc tRNA, yeast GFP reporter sort-seq
Method in brief: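 Each variant's nonsense suppression (GFPSEQ) is a cell-share-weighted bin median GFP/RFP relative to the unmutated parent tRNA. Yeast with genome-integrated tRNA variants from a ~3% random-mutation library, a galactose-driven GFP ochre reporter and RFP were grown in raffinose/galactose medium with 80 mg/L adenine, then sorted into GFP/RFP bins for Illumina sequencing. Variants needed ≥100 reads and ≥30 cells.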

Row | Variant | nonsense suppression
1 | CUCUCGAUAGCCAAGUUGGUUUAAGGCGCAAGACUUUAAUUUAUCACUACGAAAACUUGAGAUCGGGCGUUCGACUCGCCCCCGGGAGAUUUUUUCCUCGAGCAA | ≤ 0.026
2 | CUCUCGAUAGCCAAGUUGGUUUAAGGCGCAAGACUUUAAUUUAUCACUACGAAAUCUUGAGAUCGGGCGAUCGACUCGCCCCCGGGAGCUUUUUUCCUCGAGCAA | ≤ 0.026
3 | CUCUCGAUAGCCAAGGUGGUUUAAGCCGCAAGACUUUAAUUUAUCACUACGAAAUCUUGAGAUCGGGCGUGCGACUCGCCCCCGGGAGAUUUUUUCCUCGAGCAA | ≤ 0.026
4 | CUCUCGAUAGCCAAGUUGGUUUAAGGCGCAAGACUUUAAUUUAUCACUACGAACUCUUGAGAUCGGUCGUUCGACUCGCCCCCGGGAGAUUUUUUCCUCGAGCAA | ≤ 0.026
5 | CUCUCUGUAGCCAAGGUGGUUUAAGGCGCAAGACUUUAAUUUAUCACUACGAAAUCUUAAGAUCGGGCGUUCGACUCACCCCCGGGAGAUUUUUUCCUCGAGCAA | ≤ 0.026
6 | CUCUCUGUAGCCAAGUUGGUUUAAGGCGCAAGACUUUAAUUUAUCACUACGAAAUCUUGAGAUCGGGCGCUCGACUCGCCCCCGGGAGAUUUUUUCCUCGAGCAA | ≤ 0.026
7 | CUCUCGAUAGCCAAGUUGGUUUAAGGCGCAAGACUUUAAUUUAUCACUACGAAAUCUUGGGAUCGGGCGUUCGACUCGCCCCCGGGAGAUUUUUUCCUCGAGCAA | 0.053
8 | CUCUCGAUAGCCAAGUUGGUUUAAGUCGCAAGACUUUAAUUUAUCACUACGAAAUCUUGAGAUCGGGCGUUCGACUCGCCCCCGGGAGAUUUUUUCCUCGAGCAA | ≤ 0.026
9 | CUCUCUGUAGCCAAGUUGGUUUAAGGCGCAAGACUUUAAUUUAUCACUACGAAAUCUGGAGAUCGGGCGUUCGACCCGCGCCCGGGAGAUUUUUUCCUCGAGCAA | ≤ 0.026
10 | CUCUCGAUAGCCAAGUUGGCUUAAGGCGCAAGACUUUAAUUUAUCACUACGAAAUCUUGAGAUCGGGCGUUCGACUCGCCCACGGAAACUUUUUUCCUCGAGCAA | ≤ 0.026
11 | CUCUCGAUAGCCAAGUUGGUUUAAGGCGCAAGACUUUAAUUUAUCACUACGAAAUCUUGAAAUCGGGCGUUCGACUCGCCCCCGGGAGAUUUUUUCCUCGAGCAA | ≤ 0.026
12 | CUCUCGAUAGCCAAGUUUGUUUAAGGCGCAAGACUUUAAUUUAUCACUACGAAAUCUUGAGAUCGGGCGUUCGACUCGCCCCCGGGAGAUUUUUUCCUCGAGCAA | ≤ 0.026
13 | CUCUCGAUAGCCAAGUUGGUUUAAGGCGCAAGACUUUAAUUUAUCACUACGAAAUCUUGAGAUCGGGCGUUCGACUCGCCGCCGGGAGAUUUUUUCCUCGAGCAA | ≤ 0.026
14 | CUCUCUGUAGCCAAGUUGGUUUAAGGCGCAAGACUUUAAUUUAUCACUACGAAAUCUUGAGAUCGGGCGUUCGACUCGCCCACGGGUGAUUUUUUCCUCGAGCAA | ≤ 0.026
15 | CUCUCUGUAGCCAAGUUGGUUUAAGGCGCAAGACUUUAAUUUAUCACUACGAAAUCUUGGAAUCCGGCGUUCGACUCGCCCCCGGGAGAUUUUUUCCUCGAGCAA | ≤ 0.026
16 | CUCUCUGUAGCCAAGUGGGUUUAAGGCGCAAGACUUUAAUUUAUCACUACGAAAUCUUGAGAUCGGGCGUUCGACUCGCCCCAGGGAGAUUUUUUCCUCGAGCAA | 1.15
17 | CUCUCGAUAGCCAAGUUGGUUUACGGCGCAAGACUUUAAUUUAUCACUACGAAAUCUUGAGAUCGGGCGUUCGACUCGCCCCCGGGAGAUUUUUUCCUCGAGCAA | 0.123
18 | CUCUCGAUAGCCAAGUUGGUUUCAGGCGCAAGACUUUAAUUUAUCACUACGAAAUGUUGAGAUCGGGCGUUCGACUCGCCCCCGGGAGAUUUUUUCCUCGAGCAA | ≤ 0.026
19 | CUCUCGAUAGCCAAGUUGGUUUAAGGCGCAAGAUUUUAAUUUAUCACUACGAAAUCUUGAGAUCGGGCGUUCGACUCGCCCCCGGGAGAUUUUUUCCUCGAGCAA | ≤ 0.026
20 | CUCUCUGUAGCCAAGUCGGUUUAAGGCUCAAGACUUUAAUUUAUCACUACGAAACCUUGAGAUCGGGCUUUCGACUCGCCCCCGGGAUAUUUUUUCCUCGAGCAA | ≤ 0.026
21 | CUCUCUGUAGCCAAGUUGGUUUAAGGCGCAAGACUUUAAUUUAUCACUACGAAAUCUUGAGACCGGGCGUUCGACUCGCCCCCGGGAGAUUUUUUCCUCGAGCAA | ≤ 0.026
22 | CUCUCUGUAGCCAAGUUGGUUUAAGGCGCAAGACUUUAAUUUAUCACUACGAAAUCUUGAGAUCGGGCGUUCGACUCGCUCCCGGGAGAUUUUUUCCUCGAGCAA | ≤ 0.026
23 | CUCUCUGUUGCCAAGUUGGUUUAAGGCGCAAGACUUUAAUUUAUCACUACGAAAUCUUGAGAUCGGGCGUUCGACUCGCCCCCGGGAGAUUUUUUCCUCGAGCAA | 0.0343
24 | CUCUCCGUAGCCAAGUUGGUUUAAGGCGCAAGACUUUAAUUUAUCACUACGAAAUCCUGAGAUCAGACGUUCGCCUCCCCCCCGGGAGAUUUUUUCCUCGAGCAA | ≤ 0.026
25 | CUCUCGAUAGCCAAGUUGGGUUAAGGCGCAAGAUUUUAAUUUAUCACUACGAAAUCUUGAGCUCGGGCGUUCGACUCGCCCCCGGGAGAUUUUUUCCUCGAGCAA | ≤ 0.026
26 | CUCUCCGUAGCCAAGUUGGUUUAAGGCGCAAGACUUUAAUUUAUCACUACGAAAUCUUGAGAUCGGGCGUACGACUCGCCCCCGGGAGAUUUUUUCCUCGAGCAA | ≤ 0.026
27 | CUCUCUGUAGCCAAGUUGGUUUAAGGCGCAAGACUUUAAUUUAUCACUACGAAAUCUUGAGAUCGGGCGUUCGACGCGCCCCCGGGAGAUUUUUUCCUCGAGCAA | ≤ 0.026
